Measurements taken from publication PMC8764296 (International Journal of Nanomedicine, 2022).

Assay: Liver microsomal stability
Type: in vitro ADME
Conditions: mouse liver microsomes 0.5 mg/mL, 50 μM, 37 °C, 4 hours incubation
Method in brief: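 Compound at 50 μM (in vehicle or micelles), with coumarin as control, was preincubated 5 min at 37 °C with mouse liver microsomes (0.5 mg/mL) in PBS pH 7.4. Reactions were started with an NADPH-generating system (3 mM NADPH, 7.2 mM MgCl2, 6 mM G6P, 3 unit G6PDH) and sampled at 0, 5, 30 min and 1, 2, 4 h. Samples were DMSO-extracted for HPLC. ke from lnC versus t gave t1/2 and CL. Triplicate, mean and SD.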

SMILES: O=c1ccc2ccccc2o1 [Coumarin]
- level remaining in liver microsome: 10.7 ± 2.2%
